Converted amounts (≈) assume the structure as drawn. The source made the active and inactive calls. The rule behind the calls is not given here.
Columns and labels:
Assay type in all cases: functional
Escherichia coli = assay: Antimicrobial activity against Escherichia coli K-12 MG1655 after 24 hrs by double dilution method
Summary of the method: (§1)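 Double (2-fold) dilution series added to inoculum at OD600 0.1, giving final 256 to 2 μg/mL. H. influenzae was scraped from agar into supplemented BHI medium. Other strains were diluted from an overnight LB culture (37 °C, 200 rpm) into LB. Plates were covered and shaken at 200 rpm, 37 °C, for 24 h before MIC was read. At least two runs in triplicate.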

Bacillus anthracis = assay: Antimicrobial activity against Bacillus anthracis 34F2 Sterne after 24 hrs by double dilution method
Bacillus subtilis = assay: Antimicrobial activity against Bacillus subtilis 168 after 24 hrs by double dilution method; summary of the method: as §1
Bacillus cereus = assay: Antimicrobial activity against Bacillus cereus ATCC 11778 after 24 hrs by double dilution method; summary of the method: as §1
Haemophilus influenzae = assay: Antimicrobial activity against Haemophilus influenzae ATCC 51907 after 24 hrs by double dilution method; summary of the method: as §1
Staphylococcus aureus [1] = assay: Antimicrobial activity against Staphylococcus aureus RN4220 after 24 hrs by double dilution method; summary of the method: as §1
Staphylococcus aureus [2] = assay: Bactericidal activity against Staphylococcus aureus RN4220 8 to 16 ug/ml at after 4 to 24 hrs by time kill assay
Summary of the method: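 Time-kill: 5 mL S. aureus cultures at OD600 0.1 were treated with compound (final 8 to 16 μg/mL) or DMSO. 100 μL was sampled at 0, 4 and 24 h, serially diluted 10-fold in sterile PBS, and 2 μL spotted on LB agar to count CFUs.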

| Structure (SMILES) | MIC (Escherichia coli) | MIC (Bacillus anthracis) | MIC (Bacillus subtilis; subsp. subtilis str. 168) | MIC (Bacillus cereus) | MIC (Haemophilus influenzae) | MIC (Staphylococcus aureus [1]) | MIC (Escherichia coli; K-12 MG1655, 24 h) [µg/mL] | MIC (Bacillus subtilis; subsp. subtilis str. 168, 24 h) [µg/mL] | MIC (Bacillus cereus; ATCC 11778, 24 h) [µg/mL] | MIC (Haemophilus influenzae; ATCC 51907, 24 h) [µg/mL] | MIC (Staphylococcus aureus [1]; RN4220, 24 h) [µg/mL] | Activity (Escherichia coli) | Activity (Bacillus anthracis) | Activity (Bacillus subtilis; subsp. subtilis str. 168) | Activity (Staphylococcus aureus [2]) [log10CFU] | Activity (Bacillus cereus) | Activity (Haemophilus influenzae) | Activity (Staphylococcus aureus [1]) |
| --- | --- | --- | --- | --- | --- | --- | --- | --- | --- | --- | --- | --- | --- | --- | --- | --- | --- | --- |
| NCCCCNCCCN | inactive | inactive | inactive | inactive | inactive | inactive | – | – | – | – | – | – | – | – | – | – | – | – |
| CN(C)[C@@H]1C(O)=C(C(N)=O)C(=O)[C@@]2(O)C(O)=C3C(=O)c4c(O)cccc4[C@@](C)(O)[C@H]3C[C@@H]12 [TETRACYCLINE] | – | < 2 µg/mL | – | – | – | – | < 2 | < 2 | < 2 | < 2 | < 2 | – | – | – | – | – | – | – |
| O=C(O)CCS | inactive | inactive | inactive | inactive | inactive | inactive | – | – | – | – | – | – | – | – | – | – | – | – |
| CCC(C)C(=O)NCC(=O)N1CCN(Cc2ccccc2)CC1 (stereo not drawn) | – | > 128 µg/mL | – | – | – | – | > 128 | > 128 | > 128 | > 128 | > 128 | – | – | – | – | – | – | – |
| CC(C)SCC(=O)NCC(=O)NCc1ccccc1 | – | > 128 µg/mL | – | – | – | – | > 128 | > 128 | > 128 | > 128 | > 128 | – | – | – | – | – | – | – |
| CCCC(=O)N(Cc1ccccc1)C(C(=O)NCCCCN)c1ccc(Br)cc1 (stereo not drawn) | – | 32 µg/mL (≈ 69.5 µM) | – | – | – | – | 256 (≈ 556 µM) | 16 (≈ 34.8 µM) | 32 (≈ 69.5 µM) | 64 (≈ 139 µM) | 32 (≈ 69.5 µM) | – | – | – | – | – | – | – |
| NCc1ccccc1 | inactive | inactive | inactive | inactive | inactive | inactive | – | – | – | – | – | – | – | – | – | – | – | – |
| O=Cc1ccc(Br)cc1 | inactive | inactive | inactive | inactive | inactive | inactive | – | – | – | – | – | – | – | – | – | – | – | – |
| N=C(N)NCCCC[C@H](O)CC(=O)N[C@@H](O)C(=O)NCCCCNCCCN | – | 12.5 µg/mL (≈ 31 µM) | – | – | – | – | 50 (≈ 124 µM) | 6.25 (≈ 15.5 µM) | 50 (≈ 124 µM) | – | 6.25 (≈ 15.5 µM) | – | – | – | – | – | – | – |
| NCCCCNC(=O)C(c1ccc(Br)cc1)N(Cc1ccccc1)C(=O)CCS (stereo not drawn) | – | 4 µg/mL (≈ 8.36 µM) | – | – | – | – | 32 (≈ 66.9 µM) | 4 (≈ 8.36 µM) | 8 (≈ 16.7 µM) | 16 (≈ 33.4 µM) | 8 (≈ 16.7 µM) | Dose-dependent effect | Dose-dependent effect | Dose-dependent effect | >3 | Dose-dependent effect | Dose-dependent effect | Dose-dependent effect |
| N#Cc1ccc(C(=O)N(CCCc2ccccc2)CC(=O)N2CCNCC2)cc1 | – | > 128 µg/mL | – | – | – | – | > 128 | > 128 | > 128 | > 128 | > 128 | – | – | – | – | – | – | – |
| CC(C)C1CCC(C(=O)NCC(=O)NCc2ccccc2)CC1 (stereo not drawn) | – | > 128 µg/mL | – | – | – | – | > 128 | > 128 | > 128 | > 128 | > 128 | – | – | – | – | – | – | – |

Source: ChEMBL document CHEMBL3751709, “Concise Synthesis of Spergualin-Inspired Molecules With Broad-Spectrum Antibiotic Activity” (2015)
